{"source": "ChEMBL document CHEMBL3045963", "about": "“Synthesis of nalidixic acid based hydrazones as novel pesticides” (2010)"}
{"tested_on": "Callosobruchus maculatus", "assay": "Insecticidal activity against adult Callosobruchus maculatus assessed as mortality at 0.1% at 27 +/-1 degC after 24 hr by contact based film residue method", "type": "functional", "conditions": "not given", "summary_of_the_method": "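Lab-reared adults, 2-5 days old, exposed to a dry film: 1 mL of 0.1% compound solution in dichloromethane is swirled in a 90 mm Petri plate and dried 3-5 min. Ten adults per plate are held at 27 ± 1 °C and 70% RH. Mortality is scored at 24 h, with no response to touch counted as dead. Triplicates, solvent control, malathion reference.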", "units": {"mortality": "%"}}
{"smiles": "CCn1cc(C(=O)N/N=C/c2cccc(C)c2)c(=O)c2ccc(C)nc21", "mortality": 60}
{"smiles": "CCn1cc(C(=O)N/N=C/c2ccc(C)cc2)c(=O)c2ccc(C)nc21", "mortality": 20}
{"smiles": "CCn1cc(C(=O)N/N=C/c2ccc(C(C)C)cc2)c(=O)c2ccc(C)nc21", "mortality": 20}
{"smiles": "CCn1cc(C(=O)N/N=C/c2ccc(Cl)cc2Cl)c(=O)c2ccc(C)nc21", "mortality": 40}
{"smiles": "CCn1cc(C(=O)N/N=C/c2c(Cl)cccc2Cl)c(=O)c2ccc(C)nc21", "mortality": 30}
{"smiles": "CCn1cc(C(=O)N/N=C/c2ccc(O)cc2O)c(=O)c2ccc(C)nc21", "mortality": 25}
{"smiles": "CCn1cc(C(=O)N/N=C/c2ccc(OC)cc2OC)c(=O)c2ccc(C)nc21", "mortality": 12}
{"smiles": "CCn1cc(C(=O)N/N=C/c2ccc(OC)c(OC)c2)c(=O)c2ccc(C)nc21", "mortality": 10}
{"tested_on": "Macrophomina phaseolina", "assay": "Fungicidal activity against Rhizoctonia bataticola by poisoned food technique", "type": "functional", "conditions": "read-out: ED50 (the source's name)", "units": {"EC50": "µg/mL"}}
{"smiles": "CCn1cc(C(=O)N/N=C/c2cccc(C)c2)c(=O)c2ccc(C)nc21", "EC50": 322}
{"smiles": "CCn1cc(C(=O)N/N=C/c2ccc(C)cc2)c(=O)c2ccc(C)nc21", "EC50": 378}
{"smiles": "CCn1cc(C(=O)N/N=C/c2ccc(C(C)C)cc2)c(=O)c2ccc(C)nc21", "EC50": 453}
{"smiles": "CCn1cc(C(=O)N/N=C/c2ccc(Cl)cc2Cl)c(=O)c2ccc(C)nc21", "EC50": 495}
{"smiles": "CCn1cc(C(=O)N/N=C/c2c(Cl)cccc2Cl)c(=O)c2ccc(C)nc21", "EC50": 255}
{"smiles": "CCn1cc(C(=O)N/N=C/c2ccc(O)cc2O)c(=O)c2ccc(C)nc21", "EC50": 650}
{"smiles": "CCn1cc(C(=O)N/N=C/c2ccc(OC)cc2OC)c(=O)c2ccc(C)nc21", "EC50": 382}
{"smiles": "CCn1cc(C(=O)N/N=C/c2ccc(OC)c(OC)c2)c(=O)c2ccc(C)nc21", "EC50": 285}
{"tested_on": "Rhizoctonia solani", "assay": "Fungicidal activity against Rhizoctonia solani by poisoned food technique", "type": "functional", "conditions": "read-out: ED50 (the source's name)", "units": {"EC50": "µg/mL"}}
{"smiles": "CCn1cc(C(=O)N/N=C/c2cccc(C)c2)c(=O)c2ccc(C)nc21", "EC50": 301}
{"smiles": "CCn1cc(C(=O)N/N=C/c2ccc(C)cc2)c(=O)c2ccc(C)nc21", "EC50": 372}
{"smiles": "CCn1cc(C(=O)N/N=C/c2ccc(C(C)C)cc2)c(=O)c2ccc(C)nc21", "EC50": 252}
{"smiles": "CCn1cc(C(=O)N/N=C/c2ccc(Cl)cc2Cl)c(=O)c2ccc(C)nc21", "EC50": 354}
{"smiles": "CCn1cc(C(=O)N/N=C/c2c(Cl)cccc2Cl)c(=O)c2ccc(C)nc21", "EC50": 298}
{"smiles": "CCn1cc(C(=O)N/N=C/c2ccc(O)cc2O)c(=O)c2ccc(C)nc21", "EC50": 342}
{"smiles": "CCn1cc(C(=O)N/N=C/c2ccc(OC)cc2OC)c(=O)c2ccc(C)nc21", "EC50": 188}
{"smiles": "CCn1cc(C(=O)N/N=C/c2ccc(OC)c(OC)c2)c(=O)c2ccc(C)nc21", "EC50": 172}
{"tested_on": "Fusarium oxysporum", "assay": "Fungicidal activity against Fusarium oxysporum by poisoned food technique", "type": "functional", "conditions": "read-out: ED50 (the source's name)", "units": {"EC50": "µg/mL"}}
{"smiles": "CCn1cc(C(=O)N/N=C/c2cccc(C)c2)c(=O)c2ccc(C)nc21", "EC50": 103}
{"smiles": "CCn1cc(C(=O)N/N=C/c2ccc(C)cc2)c(=O)c2ccc(C)nc21", "EC50": 195}
{"smiles": "CCn1cc(C(=O)N/N=C/c2ccc(C(C)C)cc2)c(=O)c2ccc(C)nc21", "EC50": 277}
{"smiles": "CCn1cc(C(=O)N/N=C/c2ccc(Cl)cc2Cl)c(=O)c2ccc(C)nc21", "EC50": 121}
{"smiles": "CCn1cc(C(=O)N/N=C/c2c(Cl)cccc2Cl)c(=O)c2ccc(C)nc21", "EC50": 114}
{"smiles": "CCn1cc(C(=O)N/N=C/c2ccc(O)cc2O)c(=O)c2ccc(C)nc21", "EC50": 196}
{"smiles": "CCn1cc(C(=O)N/N=C/c2ccc(OC)cc2OC)c(=O)c2ccc(C)nc21", "EC50": 176}
{"smiles": "CCn1cc(C(=O)N/N=C/c2ccc(OC)c(OC)c2)c(=O)c2ccc(C)nc21", "EC50": 137}
{"tested_on": "Spodoptera litura", "assay": "Insecticidal activity against third-instar larval stage of Spodoptera litura assessed as mortality at 0.1% applied topically on the ventral side of the larvae measured after 24 hr by contact method", "type": "functional", "conditions": "not given", "summary_of_the_method": "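Field-collected larvae are reared in the lab at 27 ± 1 °C and 70% RH. Two microliters of a 0.1% dichloromethane solution is applied to the ventral side. Ten treated larvae are kept per glass bottle and fed fresh castor leaves. Mortality is recorded at 24 h. Triplicate, solvent control.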", "units": {"mortality": "%"}}
{"smiles": "CCn1cc(C(=O)N/N=C/c2ccc(C)cc2)c(=O)c2ccc(C)nc21", "mortality": 10}
{"smiles": "CCn1cc(C(=O)N/N=C/c2c(Cl)cccc2Cl)c(=O)c2ccc(C)nc21", "mortality": 10}
{"smiles": "CCn1cc(C(=O)N/N=C/c2ccc(OC)cc2OC)c(=O)c2ccc(C)nc21", "mortality": 10}
{"tested_on": "Alternaria porri", "assay": "Fungicidal activity against Alternaria porri by poisoned food technique", "type": "functional", "conditions": "read-out: ED50 (the source's name)", "units": {"EC50": "µg/mL"}}
{"smiles": "CCn1cc(C(=O)N/N=C/c2cccc(C)c2)c(=O)c2ccc(C)nc21", "EC50": 66.9}
{"smiles": "CCn1cc(C(=O)N/N=C/c2ccc(C)cc2)c(=O)c2ccc(C)nc21", "EC50": 87.3}
{"smiles": "CCn1cc(C(=O)N/N=C/c2ccc(C(C)C)cc2)c(=O)c2ccc(C)nc21", "EC50": 124}
{"smiles": "CCn1cc(C(=O)N/N=C/c2ccc(Cl)cc2Cl)c(=O)c2ccc(C)nc21", "EC50": 119}
{"smiles": "CCn1cc(C(=O)N/N=C/c2c(Cl)cccc2Cl)c(=O)c2ccc(C)nc21", "EC50": 87.2}
{"smiles": "CCn1cc(C(=O)N/N=C/c2ccc(O)cc2O)c(=O)c2ccc(C)nc21", "EC50": 144}
{"smiles": "CCn1cc(C(=O)N/N=C/c2ccc(OC)cc2OC)c(=O)c2ccc(C)nc21", "EC50": 131}
{"smiles": "CCn1cc(C(=O)N/N=C/c2ccc(OC)c(OC)c2)c(=O)c2ccc(C)nc21", "EC50": 102}
{"tested_on": "Athelia rolfsii", "assay": "Fungicidal activity against Athelia rolfsii by poisoned food technique", "type": "functional", "conditions": "Agroathelia rolfsii; read-out: ED50 (the source's name)", "units": {"EC50": "µg/mL"}}
{"smiles": "CCn1cc(C(=O)N/N=C/c2cccc(C)c2)c(=O)c2ccc(C)nc21", "EC50": 298}
{"smiles": "CCn1cc(C(=O)N/N=C/c2ccc(C)cc2)c(=O)c2ccc(C)nc21", "EC50": 374}
{"smiles": "CCn1cc(C(=O)N/N=C/c2ccc(C(C)C)cc2)c(=O)c2ccc(C)nc21", "EC50": 464}
{"smiles": "CCn1cc(C(=O)N/N=C/c2ccc(Cl)cc2Cl)c(=O)c2ccc(C)nc21", "EC50": 541}
{"smiles": "CCn1cc(C(=O)N/N=C/c2c(Cl)cccc2Cl)c(=O)c2ccc(C)nc21", "EC50": 282}
{"smiles": "CCn1cc(C(=O)N/N=C/c2ccc(O)cc2O)c(=O)c2ccc(C)nc21", "EC50": 397}
{"smiles": "CCn1cc(C(=O)N/N=C/c2ccc(OC)cc2OC)c(=O)c2ccc(C)nc21", "EC50": 375}
{"smiles": "CCn1cc(C(=O)N/N=C/c2ccc(OC)c(OC)c2)c(=O)c2ccc(C)nc21", "EC50": 359}
{"tested_on": "Spodoptera litura", "assay": "Insecticidal activity against third-instar larval stage of prestarved Spodoptera litura in castor leaf assessed as mortality at 0.1% treated for 2 secs before larval infestation measured after 24 hr by feeding method", "type": "functional", "conditions": "not given", "summary_of_the_method": "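Castor leaf is dipped 2 s in 0.1% compound solution, air-dried, and placed on moist filter paper in 9 cm Petri plates. Larvae starved 4 h beforehand are released singly, one per plate. Thirty replicates per treatment, solvent control. Mortality is scored after 24 h.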", "units": {"mortality": "%"}}
{"smiles": "CCn1cc(C(=O)N/N=C/c2cccc(C)c2)c(=O)c2ccc(C)nc21", "mortality": 80}
{"smiles": "CCn1cc(C(=O)N/N=C/c2ccc(C)cc2)c(=O)c2ccc(C)nc21", "mortality": 70}
{"smiles": "CCn1cc(C(=O)N/N=C/c2ccc(C(C)C)cc2)c(=O)c2ccc(C)nc21", "mortality": 10}
{"smiles": "CCn1cc(C(=O)N/N=C/c2ccc(Cl)cc2Cl)c(=O)c2ccc(C)nc21", "mortality": 100}
{"smiles": "CCn1cc(C(=O)N/N=C/c2c(Cl)cccc2Cl)c(=O)c2ccc(C)nc21", "mortality": 100}
{"smiles": "CCn1cc(C(=O)N/N=C/c2ccc(O)cc2O)c(=O)c2ccc(C)nc21", "mortality": 40}
{"smiles": "CCn1cc(C(=O)N/N=C/c2ccc(OC)cc2OC)c(=O)c2ccc(C)nc21", "mortality": 100}
{"smiles": "CCn1cc(C(=O)N/N=C/c2ccc(OC)c(OC)c2)c(=O)c2ccc(C)nc21", "mortality": 40}
